This is an account of results in article PMC3361572 (Chemistry & biology, 2012).

The conditions of series [1]: no reference given; cited from earlier work.
Series [2] deals with other rat brain serine hydrolases. The series can be described thus: competitive ABPP, rat brain proteome, other serine hydrolases. It counts as biochemical. In outline:
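Rat brain proteome was preincubated with test compound, then labelled with the serine hydrolase-directed probe FP-rhodamine. Proteins were separated by SDS-PAGE and scanned by in-gel fluorescence. Inhibition of individual serine hydrolases was scored as reduced probe labelling.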

The next series concerns the target T1, hMAGL (Homo sapiens, UniProt Q99685).
T1 sequence (Q99685 1-303): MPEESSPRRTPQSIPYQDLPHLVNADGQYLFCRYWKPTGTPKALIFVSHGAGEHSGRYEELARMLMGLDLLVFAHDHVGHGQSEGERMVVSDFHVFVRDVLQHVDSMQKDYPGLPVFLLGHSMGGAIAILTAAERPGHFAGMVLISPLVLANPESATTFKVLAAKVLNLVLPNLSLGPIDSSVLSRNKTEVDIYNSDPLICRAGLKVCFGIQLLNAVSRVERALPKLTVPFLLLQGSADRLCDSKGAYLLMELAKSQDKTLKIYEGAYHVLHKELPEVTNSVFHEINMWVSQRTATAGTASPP
The series can be described thus: competitive ABPP, proteomes of transiently transfected HEK293T cells. To be noted: read-out: IC50 (95% CI), human MAGL, transfected HEK293T cell proteome. Type of series: biochemical.

In series [3] the target is T2, MAGL (Rattus norvegicus, UniProt Q8R431).
T2 sequence (Q8R431 1-303): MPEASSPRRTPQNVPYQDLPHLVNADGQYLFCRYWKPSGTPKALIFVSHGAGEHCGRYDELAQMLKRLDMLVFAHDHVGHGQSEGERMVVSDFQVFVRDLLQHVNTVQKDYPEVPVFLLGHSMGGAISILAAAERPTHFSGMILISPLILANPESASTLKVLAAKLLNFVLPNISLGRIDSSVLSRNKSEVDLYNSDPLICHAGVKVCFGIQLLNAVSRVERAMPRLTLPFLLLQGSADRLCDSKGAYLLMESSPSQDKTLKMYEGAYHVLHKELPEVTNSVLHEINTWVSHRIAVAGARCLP
Nature of the series: competitive ABPP, rat brain membrane proteome. It counts as biochemical. To be noted: read-out: IC50 (95% CI), rat MAGL; competitive ABPP, rat brain membrane proteome. In a few lines:
(§1)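 Brain (mouse or rat) or mouse lung proteomes were preincubated with the test compound, then treated with the serine hydrolase probe FP-Rh. Samples were separated by SDS-PAGE and read by in-gel fluorescence scanning. Inhibition was taken as reduced FP-Rh labelling of MAGL, ABHD6, FAAH or CES bands, and IC50 values were calculated from quantified gel bands. Three independent experiments.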

The target in series [4] is T3, FAAH (Mus musculus, UniProt O08914).
T3 sequence (O08914 1-579): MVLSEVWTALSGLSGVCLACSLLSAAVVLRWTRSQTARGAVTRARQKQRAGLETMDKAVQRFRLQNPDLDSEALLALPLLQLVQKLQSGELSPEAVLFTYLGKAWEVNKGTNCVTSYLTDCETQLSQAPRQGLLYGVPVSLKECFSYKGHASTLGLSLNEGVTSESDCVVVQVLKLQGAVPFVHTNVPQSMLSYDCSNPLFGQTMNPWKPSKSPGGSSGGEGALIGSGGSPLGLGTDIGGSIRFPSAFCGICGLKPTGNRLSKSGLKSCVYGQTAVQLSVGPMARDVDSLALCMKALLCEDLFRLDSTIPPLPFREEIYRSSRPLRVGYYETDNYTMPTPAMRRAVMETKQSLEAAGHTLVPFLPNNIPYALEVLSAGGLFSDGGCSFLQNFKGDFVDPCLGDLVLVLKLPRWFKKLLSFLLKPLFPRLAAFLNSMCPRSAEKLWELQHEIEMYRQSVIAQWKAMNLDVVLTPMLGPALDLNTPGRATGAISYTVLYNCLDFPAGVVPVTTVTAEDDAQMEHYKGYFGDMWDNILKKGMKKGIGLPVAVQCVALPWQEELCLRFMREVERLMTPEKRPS
The series can be described thus: competitive ABPP, mouse brain membrane proteome. It counts as biochemical. In a few lines: as §1

The target in series [5] is T4, FAAH (Rattus norvegicus, UniProt P97612).
T4 sequence (P97612 1-579): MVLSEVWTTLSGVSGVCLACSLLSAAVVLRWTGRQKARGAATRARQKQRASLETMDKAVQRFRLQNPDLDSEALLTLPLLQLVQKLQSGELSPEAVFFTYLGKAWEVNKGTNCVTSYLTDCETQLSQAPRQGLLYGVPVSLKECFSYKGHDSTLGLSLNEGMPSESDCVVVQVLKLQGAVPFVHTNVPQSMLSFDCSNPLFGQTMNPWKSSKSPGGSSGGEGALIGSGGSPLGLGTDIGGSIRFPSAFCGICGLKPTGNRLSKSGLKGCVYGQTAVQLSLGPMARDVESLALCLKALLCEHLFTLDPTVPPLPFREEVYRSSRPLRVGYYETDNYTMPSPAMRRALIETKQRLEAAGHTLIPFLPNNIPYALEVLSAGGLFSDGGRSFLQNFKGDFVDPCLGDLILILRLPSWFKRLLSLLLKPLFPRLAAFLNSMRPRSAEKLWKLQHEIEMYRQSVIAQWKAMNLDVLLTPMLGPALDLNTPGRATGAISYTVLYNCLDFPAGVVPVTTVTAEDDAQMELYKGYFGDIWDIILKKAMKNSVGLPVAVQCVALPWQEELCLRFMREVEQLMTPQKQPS
The series can be described thus: competitive ABPP, rat brain membrane proteome. It counts as biochemical. To be noted: read-out: IC50 (95% CI), rat FAAH; competitive ABPP, rat brain membrane proteome. In outline: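 Rat brain proteome pre-treated with test compound, then labelled with the serine hydrolase-directed fluorophosphonate-rhodamine (FP-Rh) activity-based probe. Proteins separated by SDS-PAGE and detected by in-gel fluorescence scanning. Inhibition scored as loss of FP-Rh labelling of the FAAH band. IC50 calculated from the gel-based ABPP data.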

For another series, the target named is T5, hFAAH (Homo sapiens, UniProt O00519).
T5 sequence (O00519 1-579): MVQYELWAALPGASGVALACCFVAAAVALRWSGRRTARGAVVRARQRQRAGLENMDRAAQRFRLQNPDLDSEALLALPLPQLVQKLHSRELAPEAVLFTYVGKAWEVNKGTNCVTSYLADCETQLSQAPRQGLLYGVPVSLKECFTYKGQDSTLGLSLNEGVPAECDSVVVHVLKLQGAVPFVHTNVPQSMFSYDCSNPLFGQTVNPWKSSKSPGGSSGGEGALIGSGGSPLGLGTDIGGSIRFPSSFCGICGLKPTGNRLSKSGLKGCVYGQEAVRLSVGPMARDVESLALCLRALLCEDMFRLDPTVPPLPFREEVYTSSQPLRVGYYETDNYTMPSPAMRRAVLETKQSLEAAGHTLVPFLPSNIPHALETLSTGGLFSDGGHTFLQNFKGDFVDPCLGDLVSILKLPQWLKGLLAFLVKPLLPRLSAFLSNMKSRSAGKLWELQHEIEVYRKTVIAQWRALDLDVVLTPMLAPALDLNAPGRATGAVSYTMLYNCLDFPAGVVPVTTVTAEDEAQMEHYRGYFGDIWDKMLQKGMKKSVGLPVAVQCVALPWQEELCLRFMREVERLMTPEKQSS
Nature of the series: competitive ABPP, proteomes of transiently transfected HEK293T cells. To be noted: for IC50: read-out: IC50 (95% CI), human FAAH, competitive ABPP, transfected HEK293T cell proteome. Type of series: biochemical.

The target in series [6] is T6, MAGL (Mus musculus, UniProt O35678).
T6 sequence (O35678 1-303): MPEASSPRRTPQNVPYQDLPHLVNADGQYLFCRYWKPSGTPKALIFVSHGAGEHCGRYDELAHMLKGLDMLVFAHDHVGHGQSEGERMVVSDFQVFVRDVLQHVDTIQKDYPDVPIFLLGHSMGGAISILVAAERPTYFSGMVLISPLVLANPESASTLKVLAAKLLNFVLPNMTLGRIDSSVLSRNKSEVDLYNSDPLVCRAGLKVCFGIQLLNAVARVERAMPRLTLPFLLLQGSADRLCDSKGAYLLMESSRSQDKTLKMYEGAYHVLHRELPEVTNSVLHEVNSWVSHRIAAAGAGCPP
Nature of the series: competitive ABPP, mouse brain membrane proteome. Type of series: biochemical. To be noted: mouse brain proteome, competitive ABPP.

Series [7] has as its system brain 2-AG, AA, AEA, PEA, OEA. The series can be described thus: brain lipid profile of inhibitor-treated mice. Type of series: in vivo, mouse. To be noted: 40 mg kg^−1 p.o., six days.
For series [8] the following is noted: previously noted by the authors, no reference given; cited from earlier work.
Series [9] concerns the target T3, FAAH. The series can be described thus: competitive ABPP of brain from inhibitor-treated mice. It counts as in vivo.
Series [10] relates to carboxylesterase (CES) enzymes. The series can be described thus: gel-based ABPP of liver, lung and spleen from inhibitor-treated mice. Type of series: in vivo, mouse.

As a reminder, the IC50 is the concentration needed to halve the response being measured.

For the compound `OC(C(F)(F)F)C(F)(F)F` [hexafluoroisopropanol], the pKa in series [1] is on record as ~ 9.3.

With `O=C(OC(C(F)(F)F)C(F)(F)F)N1CCN(Cc2cccc(Oc3ccccc3)c2)CC1` [JW642], the “additional off-target reactivity with other rat brain serine hydrolases” value in series [2] is given as “did not detect any additional off-target reactivity”. The IC50 amounted to 0.0037 µM on hMAGL, 0.014 µM on MAGL [3], 14 µM on FAAH [5] and 20.6 µM at hFAAH. At FAAH [4] (competitive ABPP, up to 10 μM), the FAAH reactivity result was “no observable FAAH reactivity up to 10 μM”. The “potency for MAGL relative to FAAH” value at MAGL [6] is reported as > 1000 fold.

As to `O=C(Oc1ccc([N+](=O)[O-])cc1)N1CCC(C(O)(c2ccc3c(c2)OCO3)c2ccc3c(c2)OCO3)CC1` [JZL184, reference compound], the “brain 2-AG and NAE levels, chronic dosing” value in [7] is “increases in both 2-AG and NAEs”. The IC50 is 0.262 µM on MAGL [3], 3.57 µM on FAAH [5] and > 50 µM on hFAAH. In addition, the “solubility in dosing vehicle” value in series [8] is on record as “limited solubility”. Further, on FAAH [9] (40 mg kg^−1 p.o., six days), the “brain FAAH inhibition, chronic dosing” value is on record as “not only inhibited MAGL, but also FAAH”. The “inhibition of brain FAAH” value at FAAH [9] (highest dose tested 40 mg kg^−1 p.o., 4 h) is reported as “partially inhibit FAAH”. The “CES inhibition in peripheral tissues, chronic dosing” value in [10] (40 mg kg^−1 p.o., six days) is reported as “several CES enzymes in peripheral tissues”. Moreover, the “reactivity with CESs in liver, lung and spleen” value in series [10] (1–40 mg kg^−1 p.o., 4 h) is on record as “significant reactivity with several CESs”. Moreover, the “cross-reactivity with hFAAH (competitive ABPP)” value on hFAAH (lysates of HEK293T cells transfected with hFAAH) is recorded as “no detectable cross-reactivity with FAAH up to 50 μM”.

As to `CN(Cc1cccc(-c2ccncc2)c1)C(=O)OC(C(F)(F)F)C(F)(F)F` [JW618], the “additional off-target reactivity with other rat brain serine hydrolases” value in [2] is reported as “did not detect any additional off-target reactivity”. Moreover, the results for the IC50 on MAGL [3], at FAAH [5] and at hFAAH were 0.385 µM, > 50 µM and > 50 µM, respectively. Also, the “FAAH inhibition / cross-reactivity (gel-based ABPP)” value at FAAH [4] (mouse brain proteome, concentration range tested 0.001–50 μM) is recorded as “no detectable crossreactivity with FAAH”.
